According to ChEMBL document CHEMBL4808197, “Synthesis, docking, machine learning and antiproliferative activity of the 6-ferrocene/heterocycle-2-aminopyrimidine and 5-ferrocene-1H-Pyrazole derivatives obtained by microwave-assisted Atwal reaction as potential anticancer agents” (Bioorg Med Chem Lett, 2021):
pIC50: −log10 of the molar value.

Assays:
Assay type in all cases: functional, cell-based
[1] = tested on: HL-60; experiment: Antiproliferative activity against human HL-60 cells assessed as inhibition of cell proliferation measured by MTT assay
Procedure, shortened: (§1)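 Tumour cell panel: HCT116 (colorectal carcinoma), PC3 (prostate adenocarcinoma), HL60 (acute promyelocytic leukaemia), SNB19 (astrocytoma). Antiproliferative effect reported as half-maximal inhibitory concentration (IC50, µM) for each line.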

[2] = tested on: PC-3; experiment: Antiproliferative activity against human PC-3 cells assessed as inhibition of cell proliferation measured by MTT assay; procedure, shortened: as §1
[3] = tested on: HCT-116; experiment: Antiproliferative activity against human HCT-116 cells assessed as inhibition of cell proliferation measured by MTT assay; procedure, shortened: as §1
[4] = tested on: SNB-19; experiment: Antiproliferative activity against human SNB-19 cells assessed as inhibition of cell proliferation measured by MTT assay; procedure, shortened: as §1
[5] = tested on: HeLa; experiment: Cytotoxicity against human HeLa cells assessed as inhibition of cell viability
[6] = tested on: A549; experiment: Antiproliferative activity against human A549 cells assessed as inhibition of cell proliferation
[7] = tested on: B16-F10; experiment: Antiproliferative activity against mouse B16-F10 cells assessed as inhibition of cell proliferation

Row | SMILES | pIC50 [1] | pIC50 [2] | pIC50 [3] | pIC50 [4] | pIC50 [5] | pIC50 [6] | pIC50 [7]
1 | Nc1nc(-c2ccccc2)cc(-c2cnn(-c3ccccc3)n2)n1 | 4.18 | 3.85 | 3.92 | < 3.70 | – | – | –
2 | Nc1ccc(-c2cc(-c3cnn(-c4ccccc4)n3)nc(N)n2)cc1 | 4.17 | 4.23 | 4.02 | 3.97 | – | – | –
3 | Nc1nc(-c2ccccc2)cc(-c2cccs2)n1 | 4.15 | 4.47 | 4.24 | 4.07 | – | – | –
4 | Nc1nc(-c2ccccc2)cc(-c2ccc[nH]2)n1 | 4.53 | 4.09 | 4.26 | 3.76 | – | – | –
5 | Nc1nc(-c2ccccc2)cc(-c2cn(-c3ccccc3)nc2-c2ccc([N+](=O)[O-])cc2)n1 | – | – | – | – | 5.26 | – | –
6 | Nc1nc(-c2ccc([N+](=O)[O-])cc2)cc(-c2cnn(-c3ccccc3)n2)n1 | < 3.70 | < 3.70 | 3.88 | 3.88 | – | – | –
7 | Cc1ccc(-c2cc(C(F)(F)F)nn2-c2ccc(S(N)(=O)=O)cc2)cc1 [CELECOXIB] | – | – | – | – | – | 4.79 | 4.79
